From ChEMBL document CHEMBL1124711, “Design and synthesis of 14 alpha-methyl-15-aza-D-homosterols as novel antimycotics” (1990)
In brackets after ≈: the same amount, converted by molar mass.

Experiments:
[1] = tested on: Mus musculus; assay: The number of survivors/total infected at day 14 was determined after (ip) administration of 2 mg/kg in Candida albicans infected mice; 4/10; assay type: functional
[2] = tested on: Candida albicans; assay: Minimum inhibitory concentration was determined against Candida albicans 3153A strain; assay type: functional
[3] = tested on: Candida albicans; assay: Minimum fungicidal concentration was determined against Candida albicans 3153A strain; assay type: functional
Summary of the method: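 Fungicidal endpoint: lowest drug concentration whose subcultures were negative or grew fewer than three colonies.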

[4] = tested on: Mus musculus; assay: The number of survivors/total infected at day 14 was determined after (ip) administration of 2 mg/kg in Candida albicans infected mice; 6/10; assay type: functional
[5] = tested on: Mus musculus; assay: The number of survivors/total infected at day 14 was determined after (ip) administration of 1 mg/kg in Candida albicans infected mice; 10/10
[6] = Candida albicans, read-out: MIC
[7] = Candida albicans, read-out: MFC

| SMILES | No. of survivors [1] | MIC [2] [µg/mL] | MIC [2, 6] [µg/mL] | MFC [3] [µg/mL] | MFC [3, 7] [µg/mL] | No. of survivors [4] | No. of survivors [5] |
| --- | --- | --- | --- | --- | --- | --- | --- |
| CC(C)CCC[C@@H](C)C1CCN[C@@]2(C)C3=C(CC[C@]12C)[C@@]1(C)CC[C@H](O)CC1CC3 (stereo partly drawn) | 4 | 3.1 (≈ 7.46 µM) | 3.1 (≈ 7.46 µM) | 6.3 (≈ 15.2 µM) | 6.3 (≈ 15.2 µM) |  |  |
| CC(C)[C@@H](C)/C=C/[C@@H](C)C1CCN[C@@]2(C)C3=CCC4C(C)(C)[C@@H](O)CC[C@]4(C)C3CC[C@]12C (stereo partly drawn) |  | 1.6 (≈ 3.51 µM) | 1.6 (≈ 3.51 µM) | 6.3 (≈ 13.8 µM) | 6.3 (≈ 13.8 µM) |  |  |
| CC(C)CCC[C@@H](C)C1CC(=O)N[C@@]2(C)C3=CCC4C[C@@H](O)CC[C@]4(C)C3CC[C@]12C (stereo partly drawn) |  |  | > 100 |  |  |  |  |
| CC(C)[C@@H](C)/C=C/[C@@H](C)C1CCN[C@@]2(C)C3=CCC4C[C@@H](O)CC[C@]4(C)C3CC[C@]12C (stereo partly drawn) |  | 0.8 (≈ 1.87 µM) | 0.8 (≈ 1.87 µM) | 6.3 (≈ 14.7 µM) | 6.3 (≈ 14.7 µM) |  |  |
| CC(C)CCC[C@@H](C)C1CCN[C@@]2(C)C3=CCC4C[C@@H](O)CC[C@]4(C)C3CC[C@]12C (stereo partly drawn) |  | 1.6 (≈ 3.85 µM) | 1.6 (≈ 3.85 µM) | 6.3 (≈ 15.2 µM) | 6.3 (≈ 15.2 µM) | 6 |  |
| CC(C)CCC[C@@H](C)C1CCN[C@@]2(C)C3=CCC4C(C)(C)[C@@H](O)CC[C@]4(C)C3CC[C@]12C (stereo partly drawn) |  | 1.6 (≈ 3.61 µM) | 1.6 (≈ 3.61 µM) | 3.1 (≈ 6.99 µM) | 3.1 (≈ 6.99 µM) |  |  |
| C[C@@H]1[C@H](O)[C@@H](C)/C=C/C=C/C=C/C=C/C=C/C=C/C=C/[C@H](O[C@@H]2O[C@H](C)[C@@H](O)[C@H](N)[C@@H]2O)C[C@@H]2O[C@](O)(C[C@@H](O)C[C@@H](O)[C@H](O)CC[C@@H](O)C[C@@H](O)CC(=O)O[C@H]1C)C[C@H](O)[C@H]2C(=O)O [AMPHOTERICIN B] |  | 0.16 (≈ 0.173 µM) | 0.16 (≈ 0.173 µM) |  |  |  | 10 |
| OC(Cn1cncn1)(Cn1cncn1)c1ccc(F)cc1F [FLUCONAZOLE] |  | 0.8 (≈ 2.61 µM) | 0.8 (≈ 2.61 µM) |  |  |  |  |
